In this test the target is Single-stranded DNA-binding protein (Escherichia coli (strain K12)) (UniProt P0AGE0). Put plainly: E. coli SSB-ssDNA binding disruption – biochemical, fluorescence polarization, selectivity assay for HCV NS3 helicase inhibitor project, late-stage follow-up (AID 623966). The conditions noted are these: E. coli SSB / Cy5-dT15 DNA. In outline:
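System: E. coli SSB (ssDNA-binding protein), Cy5-labelled dT15 DNA; quantity: 20 nM E. coli SSB per well, final; dosing: compound dilution series in DMSO; signal: fluorescence polarization of Cy5 label; evaluation: percent displacement and IC50 from dose-response fits; benchmarks: no-enzyme wells and 200 nM dT20 competitor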
(In general: In fluorescence polarisation assays a small probe gives low polarisation when free and higher when bound to something large.)

Values joined by “and” are separate entries in the source; they are usually repeats but may differ in a detail not shown here. Equal values may be shown once. Active and inactive are the calls of the source.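 The calls were made as follows: active = compounds that push a bacterial single-strand DNA binding protein off labeled DNA, with IC50 up to 50 micromolar; inactive = the rest.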

Chain of Single-stranded DNA-binding protein (Escherichia coli (strain K12)) (P0AGE0 whole entry, looked up): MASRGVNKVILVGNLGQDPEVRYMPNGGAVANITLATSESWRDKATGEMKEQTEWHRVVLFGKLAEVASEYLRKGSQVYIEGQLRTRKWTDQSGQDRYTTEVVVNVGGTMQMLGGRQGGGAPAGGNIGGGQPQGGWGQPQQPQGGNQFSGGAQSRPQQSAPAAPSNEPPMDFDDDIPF

The IC50 is the concentration needed to halve the response being measured. With `Cc1ccc2nc(-c3ccc(NC(=O)c4ccc(NC(=O)c5ccc(N)cc5)cc4)cc3)sc2c1S(=O)(=O)O`, the IC50 is 17 µM.
The result for `Cc1ccc2nc(-c3ccc4nc(-c5ccc(NC(=O)c6ccc7nc(-c8ccc(NC(=O)OCC9c%10ccccc%10-c%10ccccc%109)cc8)sc7c6)cc5)sc4c3)sc2c1S(=O)(=O)O` reads 5 µM; that for `Cc1ccc2nc(-c3ccc4nc(-c5ccc(NC(=O)c6ccc(C(C)(C)C)cc6)cc5)sc4c3)sc2c1S(=O)(=O)O`, 32 µM; that for `Cc1ccc2nc(-c3ccc4nc(-c5ccc(NC(=O)c6ccc(C(F)(F)F)cc6)cc5)sc4c3)sc2c1S(=O)(=O)O`, 4 µM.
For the molecule `Cc1ccc2nc(-c3ccc4nc(-c5ccc(NC(=O)c6ccc(NC(=O)OCC7c8ccccc8-c8ccccc87)cc6)cc5)sc4c3)sc2c1S(=O)(=O)O`, the IC50 was > 100 µM (inactive).
The result for `Cc1ccc2nc(-c3ccc4nc(-c5ccc(NC(=O)c6cc(C(F)(F)F)ccc6F)cc5)sc4c3)sc2c1S(=O)(=O)O` reads 12 µM; that for `Cc1ccc2nc(-c3ccc4nc(-c5ccc(N(C)C(=O)c6ccc7ccccc7c6)cc5)sc4c3)sc2c1S(=O)(=O)O`, 9 µM.
Regarding `Cc1ccc2nc(-c3ccc4nc(-c5ccc(NC(=O)c6cccc(C(F)(F)F)c6F)cc5)sc4c3)sc2c1S(=O)(=O)O`, the IC50 entry was “inactive”.
The result for `Cc1ccc2nc(-c3ccc4nc(-c5ccc(NC(=O)c6ccc(N)cc6)cc5)sc4c3)sc2c1S(=O)(=O)O` reads 3 µM.
The result for `Cc1ccc2nc(-c3ccc4nc(-c5ccc(NC(=O)c6c(F)cccc6C(F)(F)F)cc5)sc4c3)sc2c1S(=O)(=O)O` reads 13 µM; that for `Cc1ccc2nc(-c3ccc4nc(-c5ccc(NC(=O)c6cc(F)ccc6C(F)(F)F)cc5)sc4c3)sc2c1S(=O)(=O)O`, 14 µM.
The result for `Cc1ccc2nc(-c3ccc(NC(=O)c4ccc(NC(=O)c5ccc(C(F)(F)F)cc5)cc4)cc3)sc2c1S(=O)(=O)O` reads 23 µM; that for `CC(=O)Nc1ccc(-c2nc3ccc(-c4nc5ccc(C)c(S(=O)(=O)O)c5s4)cc3s2)cc1`, 17 µM; that for `Cc1ccc(C(=O)Nc2ccc(-c3nc4ccc(-c5nc6ccc(C)c(S(=O)(=O)O)c6s5)cc4s3)cc2)cc1`, 5 µM.
On to `Cc1ccc2nc(-c3ccc(NC(=O)c4ccc(NC(=O)OCC5c6ccccc6-c6ccccc65)cc4)cc3)sc2c1S(=O)(=O)O`, for which the half-inhibitory concentration (IC50) is 27 µM.
As to `Cc1ccc2nc(-c3ccc4nc(-c5ccc(NC(=O)c6ccc(Br)cc6)cc5)sc4c3)sc2c1S(=O)(=O)O`, the half-maximal inhibitory concentration (IC50) was 27 µM.
In the case of `Cc1ccc2nc(-c3ccc4nc(-c5ccc(NC(=O)c6cc(C(F)(F)F)cc(C(F)(F)F)c6)cc5)sc4c3)sc2c1S(=O)(=O)O` it was 36 µM; in that of `Cc1ccc2nc(-c3ccc4nc(-c5ccc(NC(=O)c6ccc(F)cc6)cc5)sc4c3)sc2c1S(=O)(=O)O`, 14 µM.
In the case of `Cc1ccc2nc(-c3ccc4nc(-c5ccc(NC(=O)Nc6ccc(Cl)cc6)cc5)sc4c3)sc2c1S(=O)(=O)O` it was 5 µM; in that of `Cc1ccc2nc(-c3ccc4nc(-c5ccc(NC(=S)Nc6ccccc6)cc5)sc4c3)sc2c1S(=O)(=O)O`, 7 µM.
In the case of `Cc1ccc2nc(-c3ccc4nc(-c5ccc(NC(=O)c6ccc(C(F)(F)F)c(F)c6)cc5)sc4c3)sc2c1S(=O)(=O)O` it was 10 µM; in that of `Cc1ccc2nc(-c3ccc4nc(-c5ccc(NC(=O)c6ccccc6C(F)(F)F)cc5)sc4c3)sc2c1S(=O)(=O)O`, 13 µM.
For the molecule `Cc1ccc2nc(-c3ccc4nc(-c5ccc(NC(=O)c6ccc7nc(-c8ccc(N)cc8)sc7c6)cc5)sc4c3)sc2c1S(=O)(=O)O`, the concentration for half-maximal inhibition (IC50) was 3 µM.
In the case of `Cc1ccc2nc(-c3ccc(NC(=O)c4ccc(NS(=O)(=O)c5ccccc5)cc4)cc3)sc2c1S(=O)(=O)O` it was > 100 µM (inactive); in that of `Cc1ccc(NC(=O)Nc2ccc(-c3nc4ccc(-c5nc6ccc(C)c(S(=O)(=O)O)c6s5)cc4s3)cc2)cc1`, 10 µM; in that of `Cc1ccc2nc(-c3ccc(NC(=O)c4ccc(NC(=O)Nc5ccccc5)cc4)cc3)sc2c1S(=O)(=O)O`, 20 µM.
The result for `Cc1ccc2nc(-c3ccc4nc(-c5ccc(NC(=O)c6cccc(C(F)(F)F)c6)cc5)sc4c3)sc2c1S(=O)(=O)O` reads > 100 µM (inactive); that for `COc1ccc(S(=O)(=O)Nc2ccc(-c3nc4ccc(-c5nc6ccc(C)c(S(=O)(=O)O)c6s5)cc4s3)cc2)cc1`, 10 µM; that for `Cc1ccc2nc(-c3ccc(NC(=O)c4ccc(NC(=O)c5ccccc5)cc4)cc3)sc2c1S(=O)(=O)O`, “inactive”.
Turning to `Cc1ccc2nc(-c3ccc4nc(-c5ccc(NC(=O)c6ccc(Cl)c(Cl)c6)cc5)sc4c3)sc2c1S(=O)(=O)O`, the IC50 is > 100 µM (inactive).
The result for `Cc1ccc2nc(-c3ccc4nc(-c5ccc(NC(=O)c6ccc(CNC(=O)OCC7c8ccccc8-c8ccccc87)cc6)cc5)sc4c3)sc2c1S(=O)(=O)O` reads “inactive”; that for `Cc1ccc2nc(-c3ccc4nc(-c5ccc(NC(=O)Nc6ccccc6)cc5)sc4c3)sc2c1S(=O)(=O)O`, 6 µM.
Take `Cc1ccc2nc(-c3ccc4nc(-c5ccc(NC(=O)Nc6ccc(F)cc6)cc5)sc4c3)sc2c1S(=O)(=O)O`: the IC50 is 11 µM.
The result for `Cc1ccc2nc(-c3ccc(NC(=O)c4ccc(NC(=O)c5ccc(NC(=O)OCC6c7ccccc7-c7ccccc76)cc5)cc4)cc3)sc2c1S(=O)(=O)O` reads 7 µM; that for `Cc1ccc2nc(-c3ccc4nc(-c5ccc(NC(=O)c6cccc7ccccc67)cc5)sc4c3)sc2c1S(=O)(=O)O`, 9 µM; that for `Cc1ccc2nc(-c3ccc4nc(-c5ccc(NC(=O)c6ccc7ccccc7c6)cc5)sc4c3)sc2c1S(=O)(=O)O`, 22 µM and 28 µM.
The result for `COc1ccc(C(=O)Nc2ccc(-c3nc4ccc(-c5nc6ccc(C)c(S(=O)(=O)O)c6s5)cc4s3)cc2)cc1` reads 2 µM.
Take `COc1ccc(NC(=O)Nc2ccc(-c3nc4ccc(-c5nc6ccc(C)c(S(=O)(=O)O)c6s5)cc4s3)cc2)cc1`: the half-maximal inhibitory concentration (IC50) is 4 µM.
Take `Cc1ccc2nc(-c3ccc(NC(=O)c4ccc(NC(=S)Nc5ccccc5)cc4)cc3)sc2c1S(=O)(=O)O`: the concentration for half-maximal inhibition (IC50) was 23 µM.
In the case of `Cc1ccc2nc(-c3ccc4nc(-c5ccc(NC(=O)c6ccc(Cl)cc6)cc5)sc4c3)sc2c1S(=O)(=O)O` it was 46 µM; in that of `Cc1ccc2nc(-c3ccc4nc(-c5ccc(NC(=O)c6cccc(Cl)c6)cc5)sc4c3)sc2c1S(=O)(=O)O`, > 100 µM (inactive).
The result for `Cc1ccc2nc(-c3ccc4nc(-c5ccc(NC(=O)c6cccnc6)cc5)sc4c3)sc2c1S(=O)(=O)O` reads > 100 µM (inactive); that for `Cc1ccc2nc(-c3ccc4nc(-c5ccc(NCc6ccccc6)cc5)sc4c3)sc2c1S(=O)(=O)O`, 5 µM.
In the case of `Cc1ccc2nc(-c3ccc4nc(-c5ccc(NC(=O)c6ccc(N(C)C)cc6)cc5)sc4c3)sc2c1S(=O)(=O)O` it was 4 µM.
As for `Cc1ccc2nc(-c3ccc4nc(-c5ccc(NC(=O)c6ccncc6)cc5)sc4c3)sc2c1S(=O)(=O)O`, the IC50 entry is “inactive”.
For `Cc1ccc2nc(-c3ccc4nc(-c5ccc(NC(=O)c6cc(F)cc(C(F)(F)F)c6)cc5)sc4c3)sc2c1S(=O)(=O)O`, the IC50 was > 100 µM (inactive).
In the case of `COC(=O)c1ccc(C(=O)Nc2ccc(-c3nc4ccc(-c5nc6ccc(C)c(S(=O)(=O)O)c6s5)cc4s3)cc2)cc1` it was 2 µM; in that of `Cc1ccc2nc(-c3ccc4nc(-c5ccc(NC(=O)Nc6ccc(C(F)(F)F)cc6)cc5)sc4c3)sc2c1S(=O)(=O)O`, 15 µM; in that of `Cc1ccc2nc(-c3ccc4nc(-c5ccc(NC(=O)c6ccccc6)cc5)sc4c3)sc2c1S(=O)(=O)O`, 4 µM.

The values are drawn from PubChem BioAssay AID623966 (The Scripps Research Institute Molecular Screening Center, 2012).
